According to ChEMBL document CHEMBL4842369, “Synthesis, structure-activity relationship and antiviral activity of indole-containing inhibitors of Flavivirus NS2B-NS3 protease” (Eur J Med Chem, 2021):
Activity calls are given as the source filed them. No cut-off for these calls is given here.

Tested on: Zika virus
Assay: Antiviral activity against Zika virus infected in human U87 cells assessed as reduction in infectious virus in supernatant by measuring infection of Vero cells incubated with supernatant of viral infected U87 cells and measured following infection of supernatants with Vero cells for 7 days by MTT assay
Format: functional
Details: U-87 MG, 168 h, time 7 day
Summary of the method: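 U87 cells (2×10^4/well) in DMEM with 2% FBS, infected with ZIKV FLR strain (passage-3 stock) at MOI 0.01 for 1 h, then PBS-washed. Compound added in triplicate, 2 days at 37 °C. Half-log dilutions of supernatant put on Vero monolayers in quadruplicate for 7 days. CPE by microscopy then MTT. TCID50 from highest dilution infecting 2/4 wells. At least 2 independent experiments.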

SMILES	EC68
O=C(NCC1CCNCC1)c1cc2ccc(-c3ccc(OC(F)(F)F)cc3)cc2[nH]1	> 10 µM
O=C(NCC1CCNCC1)c1c[nH]c2nc(-c3ccc(CN4CCOCC4)cc3)ccc12	> 10 µM
O=C(NCC1CCNCC1)c1c[nH]c2cc(-c3ccc(CN4CCCCC4)cc3)ccc12	10 µM
O=C(NCC1CCNCC1)c1cc2ccc(-c3ccc(CO)cc3)cc2[nH]1	> 10 µM
O=C(NCC1CCNCC1)c1c[nH]c2nc(-c3ccc(CN4CCCCC4)cc3)ccc12	10 µM
O=C(NC1CCNCC1)c1c[nH]c2cc(-c3ccncc3)ccc12	10 µM
O=C(NCCC1CCNCC1)c1c[nH]c2cc(-c3ccncc3)ccc12	10 µM
O=C(NCC1CCNCC1)c1cc2ccc(-c3ccc(Oc4ccccc4)cc3)cc2[nH]1	2.5 µM
O=C(NCC1CCNCC1)c1c[nH]c2cc(-c3ccc(-c4ccccc4)cc3)ccc12	> 10 µM
O=C(NCC1CCNCC1)c1c[nH]c2cc(-c3ccoc3)c(-c3ccoc3)cc12	3 µM
O=C(NCC1CCNCC1)c1cc2ccc(-c3ccoc3)cc2[nH]1	1 µM
O=C(NCC1CCNCC1)c1cc2ccc(-c3cn[nH]c3)cc2[nH]1	> 10 µM

Molecular target: Nonstructural protein 3 (Zika virus, UniProt A0A024AXB9)
Assay: Inhibition of Zika virus recombinant NS2B (47 to 95 residues)/NS3 (1 to 177 residues) protease expressed in Escherichia coli BL21 using Bz-Nle-Lys-Lys-Arg-AMC as substrate preincubated for 10 mins by fluorescence-based biochemical assay
Details: not given
Summary of the method: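 ZIKV NS2B-NS3 protease at 1 nM, with 10 µM Bz-Nle-Lys-Lys-Arg-AMC in 20 mM HEPES pH 7.3 containing 0.05% Triton X-100. Compound at increasing concentrations in triplicate, pre-incubated with enzyme 10 min before substrate. Fluorescence (Ex 360/Em 460 nm) read every 30 s. IC50 from dose-response curve fit, 3 independent experiments, standard deviation.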

Chain of Nonstructural protein 3 (A0A024AXB9 whole entry, the tested form may be a part): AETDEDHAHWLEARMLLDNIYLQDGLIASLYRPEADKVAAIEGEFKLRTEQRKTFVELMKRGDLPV

SMILES	IC50
O=C(NCC1CCNCC1)c1cc2cc(-c3ccc(N4CCNCC4)cc3)ccc2[nH]1	8.8 µM
O=C(NCC1CCNCC1)c1cc2cc(-c3ccc(CN4CCCCC4)cc3)ccc2[nH]1	4.7 µM
O=C(NCC1CCNCC1)c1cc2ccccc2[nH]1	24.6 µM
O=C(NCC1CCNCC1)c1cc2ccc(C3=CCNCC3)cc2[nH]1	21 µM
O=C(NCC1CCNCC1)c1cc2ccc(-c3ccccc3)cc2[nH]1	9.4 µM
O=C(NCC1CCNCC1)c1cc2ccc(-c3ccc(CCO)cc3)cc2[nH]1	45.6 µM
CC(C)(C)c1ccc(-c2ccc3c(ccn3Cc3ccc(-c4ccncc4)cc3)c2)cc1	> 50 µM
O=C(NCC1CCNCC1)c1c[nH]c2nc(-c3ccc(C(F)(F)F)cc3)ccc12	18.1 µM
NCc1ccc(-c2ccc3cc(C(=O)NCC4CCNCC4)[nH]c3c2)cc1	3.2 µM
O=C(NCC1CCNCC1)c1cc2cc(-c3cn[nH]c3)ccc2[nH]1	6 µM
O=C(NCC1CCNCC1)c1c[nH]c2nc(-c3ccncc3)ccc12	1.9 µM
O=C(NCC1CCNCC1)c1cc2cc(-c3ccncc3)ccc2[nH]1	37 µM
O=C(NC1CCNCC1)c1coc2cc(-c3ccoc3)ccc12	2.86 µM
O=C(NCC1CCNCC1)c1cc2ccc(-c3ccc(N4CCNCC4)cc3)cc2[nH]1	5.6 µM
O=C(NCC1CCNCC1)c1c[nH]c2nc(-c3ccc(CN4CCOCC4)cc3)ccc12	0.6 µM
O=C(NC1CCNCC1)c1cc2ccc(-c3ccncc3)cc2[nH]1	9.8 µM
CC(C)(C)c1ccc(-c2ccc3c(ccn3Cc3ccc(-c4ccoc4)cc3)c2)cc1	> 50 µM

SMILES	IC50
N#Cc1ccc(-c2ccc3c(C(=O)NCC4CCNCC4)c[nH]c3c2)cc1	21.8 µM
O=C(NCC1CCNCC1)c1cc2cc(-c3ccc(N4CCCC4)cc3)ccc2[nH]1	3.4 µM
COc1cc(-c2ccc3[nH]cc(C(=O)NC4CCNCC4)c3c2)cc(OC)c1OC	> 50 µM
O=C(NCC1CCNCC1)c1c[nH]c2cc(-c3ccc(CN4CCCCC4)cc3)ccc12	3.1 µM
O=C(NCC1CCNCC1)c1c[nH]c2ccc(-c3ccc(F)cc3F)cc12	> 50 µM
O=Cc1cccc(-c2ccc3[nH]cc(C(=O)NCC4CCNCC4)c3c2)c1	> 50 µM
CC(C)(C)c1ccc(-c2ccc3[nH]c(C(=O)NCC4CCNCC4)cc3c2)cc1	7 µM
O=C(NCC1CCNCC1)c1cc2ccc(-c3ccc(CO)cc3)cc2[nH]1	3.1 µM
O=C(NCC1CCNCC1)c1c[nH]c2nc(-c3ccc(CN4CCCCC4)cc3)ccc12	0.45 µM
O=C(NC1CCNCC1)c1c[nH]c2cc(-c3ccncc3)ccc12	1 µM
O=C(NCCC1CCNCC1)c1c[nH]c2cc(-c3ccncc3)ccc12	0.63 µM
O=C(NCC1CCNCC1)c1cc2ccc(-c3ccc(Oc4ccccc4)cc3)cc2[nH]1	1.6 µM
O=C(NCC1CCNCC1)c1c[nH]c2cc(-c3ccc(-c4ccccc4)cc3)ccc12	4.2 µM
O=C(NCC1CCNCC1)c1c[nH]c2cc(-c3ccoc3)c(-c3ccoc3)cc12	0.37 µM
O=C(NCC1CCNCC1)c1cc2ccc(-c3ccoc3)cc2[nH]1	0.32 µM
O=C(NCC1CCNCC1)c1cc2ccc(-c3cn[nH]c3)cc2[nH]1	0.99 µM

Molecular target: Genome polyprotein (West Nile virus, UniProt P06935)
Assay: Inhibition of West Nile virus NS2B (49 to 96 residues)/NS3 (2 to 184 residues) protease expressed in Escherichia coli BL21 using Bz-Nle-Lys-Lys-Arg-AMC as substrate preincubated for 10 mins by fluorescence-based biochemical assay
Details: not given
Summary of the method: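 Recombinant WNV NS2B-NS3 protease, tested in the same way as the Zika protease assay. Compound was preincubated with enzyme for 10 min before Bz-Nle-Lys-Lys-Arg-AMC was added. Hydrolysis was followed as AMC fluorescence (Ex 360/Em 460 nm) read every 30 s. IC50 was derived by dose-response curve fitting.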

Chain of Genome polyprotein (West Nile virus, UniProt P06935) (P06935 1371-1501 limits assumed): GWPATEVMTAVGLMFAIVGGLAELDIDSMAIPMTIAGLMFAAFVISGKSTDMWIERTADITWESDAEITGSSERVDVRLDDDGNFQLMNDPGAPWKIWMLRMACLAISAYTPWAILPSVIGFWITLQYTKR
Chain of Genome polyprotein (West Nile virus, UniProt P06935) (P06935 1502-2120 limits assumed): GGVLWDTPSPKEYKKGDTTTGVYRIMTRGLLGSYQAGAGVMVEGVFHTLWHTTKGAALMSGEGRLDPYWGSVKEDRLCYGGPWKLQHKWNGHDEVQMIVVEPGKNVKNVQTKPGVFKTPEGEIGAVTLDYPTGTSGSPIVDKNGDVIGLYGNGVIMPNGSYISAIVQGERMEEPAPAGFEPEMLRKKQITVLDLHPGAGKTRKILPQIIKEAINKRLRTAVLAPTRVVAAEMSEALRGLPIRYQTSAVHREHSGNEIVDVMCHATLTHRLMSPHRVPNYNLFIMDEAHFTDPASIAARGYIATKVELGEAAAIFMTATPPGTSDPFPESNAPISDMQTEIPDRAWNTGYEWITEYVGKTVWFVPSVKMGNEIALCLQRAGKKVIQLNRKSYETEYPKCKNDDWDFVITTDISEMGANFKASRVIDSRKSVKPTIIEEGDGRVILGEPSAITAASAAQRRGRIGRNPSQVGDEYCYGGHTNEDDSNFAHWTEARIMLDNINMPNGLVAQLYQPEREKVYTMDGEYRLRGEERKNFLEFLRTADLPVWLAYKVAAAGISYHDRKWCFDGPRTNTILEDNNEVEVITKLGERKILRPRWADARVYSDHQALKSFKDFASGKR

SMILES	IC50
O=C(NCC1CCNCC1)c1cc2ccc(-c3ccc(OC(F)(F)F)cc3)cc2[nH]1	16 µM
N#Cc1ccc(-c2ccc3c(C(=O)NCC4CCNCC4)c[nH]c3c2)cc1	50.5 µM
O=C(NCC1CCNCC1)c1c[nH]c2cc(-c3ccc(CN4CCCCC4)cc3)ccc12	32 µM
O=C(NCC1CCNCC1)c1c[nH]c2nc(-c3ccc(CN4CCCCC4)cc3)ccc12	8.6 µM
O=C(NC1CCNCC1)c1c[nH]c2cc(-c3ccncc3)ccc12	10.5 µM
O=C(NCC1CCNCC1)c1cc2ccc(-c3ccc(Oc4ccccc4)cc3)cc2[nH]1	6.6 µM
O=C(NCC1CCNCC1)c1c[nH]c2cc(-c3ccoc3)c(-c3ccoc3)cc12	3.7 µM
O=C(NCC1CCNCC1)c1cc2ccc(-c3ccoc3)cc2[nH]1	5.7 µM
O=C(NCC1CCNCC1)c1cc2ccc(-c3cn[nH]c3)cc2[nH]1	3.5 µM

Molecular target: Genome polyprotein (dengue virus type 2, UniProt P29990)
Assay: Inhibition of Dengue virus 2 NS2B (50 to 95 residues)/NS3 (1 to 182 residues) protease expressed in Escherichia coli BL21 using Bz-Nle-Lys-Lys-Arg-AMC as substrate preincubated for 10 mins by fluorescence-based biochemical assay
Details: not given
Summary of the method: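 Recombinant DENV-2 NS2B-NS3 protease assayed like the ZIKV protease. Bz-Nle-Lys-Lys-Arg-AMC substrate, compound pre-incubated with enzyme 10 min, fluorescence monitored at Ex 360/Em 460 nm. IC50 from dose-response fit of triplicate samples at increasing concentrations.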

SMILES	IC50
O=C(NCC1CCNCC1)c1cc2ccc(-c3ccc(OC(F)(F)F)cc3)cc2[nH]1	10.7 µM
N#Cc1ccc(-c2ccc3c(C(=O)NCC4CCNCC4)c[nH]c3c2)cc1	12 µM
O=C(NCC1CCNCC1)c1c[nH]c2cc(-c3ccc(CN4CCCCC4)cc3)ccc12	49.7 µM
O=C(NCC1CCNCC1)c1c[nH]c2nc(-c3ccc(CN4CCCCC4)cc3)ccc12	9.2 µM
O=C(NC1CCNCC1)c1c[nH]c2cc(-c3ccncc3)ccc12	10 µM
O=C(NCC1CCNCC1)c1cc2ccc(-c3ccc(Oc4ccccc4)cc3)cc2[nH]1	6.5 µM
O=C(NCC1CCNCC1)c1c[nH]c2cc(-c3ccoc3)c(-c3ccoc3)cc12	3.1 µM
O=C(NCC1CCNCC1)c1cc2ccc(-c3ccoc3)cc2[nH]1	1.6 µM
O=C(NCC1CCNCC1)c1cc2ccc(-c3cn[nH]c3)cc2[nH]1	10.3 µM

Molecular target: Genome polyprotein (dengue virus type 2) (UniProt P29990)
Assay: Competitive inhibition of Dengue virus 2 NS2B (50 to 95 residues)/NS3 (1 to 182 residues) protease expressed in Escherichia coli BL21 using increased concentration of Bz-Nle-Lys-Lys-Arg-AMC substrate
Details: not given
Summary of the method: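 Steady-state kinetics. Initial velocities were measured across a range of inhibitor concentrations and substrate levels. […] Fluorescence was read at Ex 360/Em 460 nm. An IC50 was fitted at each substrate level and plotted against substrate concentration to assign the mode of inhibition.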

SMILES	Activity
O=C(NCC1CCNCC1)c1cc2ccc(-c3ccoc3)cc2[nH]1	inactive

Tested on: U-87 MG
Assay: Cytotoxicity against human U87 cells assessed as inhibition of growth by MTT assay
Format: cell-based
Details: u-87mg atcc

SMILES	CC50
O=C(NCC1CCNCC1)c1cc2ccc(-c3ccc(OC(F)(F)F)cc3)cc2[nH]1	> 10 µM
O=C(NCC1CCNCC1)c1c[nH]c2nc(-c3ccc(CN4CCOCC4)cc3)ccc12	> 10 µM
O=C(NCC1CCNCC1)c1c[nH]c2cc(-c3ccc(CN4CCCCC4)cc3)ccc12	> 10 µM
O=C(NCC1CCNCC1)c1cc2ccc(-c3ccc(CO)cc3)cc2[nH]1	> 10 µM
O=C(NCC1CCNCC1)c1c[nH]c2nc(-c3ccc(CN4CCCCC4)cc3)ccc12	> 10 µM
O=C(NC1CCNCC1)c1c[nH]c2cc(-c3ccncc3)ccc12	> 10 µM
O=C(NCCC1CCNCC1)c1c[nH]c2cc(-c3ccncc3)ccc12	> 10 µM
O=C(NCC1CCNCC1)c1cc2ccc(-c3ccc(Oc4ccccc4)cc3)cc2[nH]1	> 10 µM
O=C(NCC1CCNCC1)c1c[nH]c2cc(-c3ccc(-c4ccccc4)cc3)ccc12	> 10 µM
O=C(NCC1CCNCC1)c1c[nH]c2cc(-c3ccoc3)c(-c3ccoc3)cc12	> 10 µM
O=C(NCC1CCNCC1)c1cc2ccc(-c3ccoc3)cc2[nH]1	> 10 µM
O=C(NCC1CCNCC1)c1cc2ccc(-c3cn[nH]c3)cc2[nH]1	> 10 µM
